Series [1] in a line: AUC in Swiss Webster mouse blood at 40 mg/kg, ip by LC-MS/MS analysis. It is filed as ADME, organism-based. On the set-up: dose 40 mg/kg. Summed up:
(§1)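 Single i.p. dose of 40 mg/kg in Swiss Webster mice; blood, brain and liver taken at several time points. Tissues homogenized in acetonitrile, centrifuged, spin-filtered, dried and reconstituted, with 4,5-diphenylimidazole as instrument standard. Quantified by LC–MS/MS on a C18 column with a formic acid/MeCN gradient. Mean ± SD (n = 4), fitted to a two-compartment PK model.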

Series [2] in a line: Elimination rate in Swiss Webster mouse liver at 40 mg/kg, ip by LC-MS/MS analysis. It is filed as ADME, organism-based. Summed up: as §1
Series [3] can be described thus: Tmax in Swiss Webster mouse liver at 40 mg/kg, ip by LC-MS/MS analysis. It is filed as ADME, organism-based. In short, it runs like this: as §1
The nature of series [4]: Drug uptake in BALB/c mouse brain at 40 mg/kg, ip measured upto 60 mins by mass spectroscopy analysis. It is filed as ADME, organism-based. The note with it: in vivo, 1 h. In short, it runs like this: (§2)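 BALB/c mice received 40 mg/kg i.p. Retro-orbital blood was collected under isoflurane, then liver and whole brain after CO2 euthanasia, at 10, 30 and 60 min. Acetonitrile extracts were spin-filtered with 4,5-diphenylimidazole as instrument standard and analysed by LC–MS/MS.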

The nature of series [5]: Drug uptake in BALB/c mouse blood at 40 mg/kg, ip measured upto 60 mins by mass spectroscopy analysis. It is filed as ADME, organism-based. The note with it: in vivo, 1 h. Summed up: as §2
Series [6] can be described thus: Elimination rate in Swiss Webster mouse blood at 40 mg/kg, ip by LC-MS/MS analysis. It is filed as ADME, organism-based. In short, it runs like this:
as §1

A short description of series [7]: Cmax in Swiss Webster mouse brain at 40 mg/kg, ip by LC-MS/MS analysis. On the set-up: route intraperitoneal, dose 40 mg/kg. It is filed as ADME, organism-based. In short, it runs like this: as §1
A further series addresses T1, Histone deacetylase 8 (Homo sapiens, UniProt Q9BY41).
T1 sequence (Q9BY41 whole entry): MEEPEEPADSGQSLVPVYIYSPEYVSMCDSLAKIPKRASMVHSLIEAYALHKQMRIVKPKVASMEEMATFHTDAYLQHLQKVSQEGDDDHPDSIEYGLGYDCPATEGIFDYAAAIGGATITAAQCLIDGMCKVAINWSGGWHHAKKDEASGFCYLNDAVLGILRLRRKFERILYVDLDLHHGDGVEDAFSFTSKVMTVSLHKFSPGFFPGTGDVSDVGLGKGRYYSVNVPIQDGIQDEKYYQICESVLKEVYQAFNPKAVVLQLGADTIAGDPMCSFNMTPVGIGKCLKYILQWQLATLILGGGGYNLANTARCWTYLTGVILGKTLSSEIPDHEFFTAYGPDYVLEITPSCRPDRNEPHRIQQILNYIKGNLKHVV
Kind of series: Inhibition of HDAC8 in human DU-145 cells assessed as increase in histone H3 acetylation after 24 hrs by immunofluorescence microscopy. It is filed as cell-based.

A short description of series [8]: Drug uptake in BALB/c mouse liver at 40 mg/kg, ip measured upto 60 mins by mass spectroscopy analysis. It is filed as ADME, organism-based. The note with it: in vivo, 1 h. In short, it runs like this: as §2
Series [9] deals with T2, Histone deacetylase 2 (Homo sapiens, UniProt Q92769). Kind of series: Inhibition of recombinant human full-length HDAC2 incubated for 10 mins by Glo-luminescence assay. In short, it runs like this: (§3)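 Compounds were serially diluted and incubated with enzyme for 10 min. HDAC-Glo I/II substrate/developer was then added, and luminescence read after 40 min at 23 °C. IC50 from four-parameter fits from two independent titrations, mean ± SD.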
T2 sequence (Q92769 whole entry): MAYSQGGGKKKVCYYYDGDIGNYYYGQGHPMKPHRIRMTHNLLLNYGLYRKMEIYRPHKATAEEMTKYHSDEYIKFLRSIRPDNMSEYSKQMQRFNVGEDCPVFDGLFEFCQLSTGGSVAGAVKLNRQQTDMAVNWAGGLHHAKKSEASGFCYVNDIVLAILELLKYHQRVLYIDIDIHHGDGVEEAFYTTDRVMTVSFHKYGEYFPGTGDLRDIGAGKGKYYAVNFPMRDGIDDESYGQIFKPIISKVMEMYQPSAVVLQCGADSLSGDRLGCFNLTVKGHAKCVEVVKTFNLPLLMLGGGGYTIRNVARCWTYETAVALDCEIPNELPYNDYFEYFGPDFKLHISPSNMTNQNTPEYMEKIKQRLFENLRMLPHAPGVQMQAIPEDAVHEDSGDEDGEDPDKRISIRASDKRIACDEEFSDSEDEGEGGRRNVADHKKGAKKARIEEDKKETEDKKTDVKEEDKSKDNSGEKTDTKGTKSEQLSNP

A short description of series [10]: Elimination rate in Swiss Webster mouse brain at 40 mg/kg, ip by LC-MS/MS analysis. It is filed as ADME, organism-based. In short, it runs like this:
as §1

Series [11] has as its target T3, Histone deacetylase (Homo sapiens) (UniProt Q13547+O15379+Q9UBN7+Q92769+Q9UQL6+Q8WUI4+Q9BY41+Q96DB2+P56524+Q9UKV0+Q969S8). Nature of the series: Inhibition of HDAC in human DU-145 cells assessed as increase in histone H3 acetylation after 24 hrs by immunofluorescence microscopy. It is filed as cell-based. In short, it runs like this:
(§4)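 Cells were fixed in 4% PFA and permeabilized in TBS-T/BSA. Staining used anti-acetyl-H3 (Lys9/Lys14) at 1:2000, an AlexaFluor 488 secondary and DAPI. At least five random fields were imaged by fluorescence microscopy; three independent experiments.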

The test system of series [12] is DU-145. Kind of series: Cytotoxicity against human DU-145 cells assessed as reduction in cell viability at 50 uM incubated for 48 hrs by MTT assay. It is filed as functional. In short, it runs like this:
(§5)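 DU145 cells in DMEM with 10% FBS were seeded at 14 000 cells/well and allowed to adhere for 24 h. Test agents were diluted from 10 mM DMSO stocks (100, 50, 25 µM; 10, 5, 1.25 nM) and applied in triplicate for 48 h at 37 °C, 5% CO2, with DMSO as vehicle. Read-out was 250 µg/mL MTT for 4 h, DMSO solubilization, and A570 with 690 nm reference. Values normalized to DMSO.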
On the technique in general: Tetrazolium assays rely on reduction of a dye to a coloured formazan, in cell work by metabolically active cells.

A short description of series [13]: Cmax in Swiss Webster mouse liver at 40 mg/kg, ip by LC-MS/MS analysis. It is filed as ADME, organism-based. Also noted: route intraperitoneal, dose 40 mg/kg. Summed up:
as §1

Series [14] has as its target T2, Histone deacetylase 2. Kind of series: Inhibition of recombinant human full-length HDAC2 preincubated for 20 mins with DTT followed by enzyme addition and measured after 10 mins by Glo-luminescence assay. Summed up:
as §3

Series [15] is described as follows: Tmax in Swiss Webster mouse brain at 40 mg/kg, ip by LC-MS/MS analysis. It is filed as ADME, organism-based. Summed up: as §1
In another series the target is Histone deacetylase 1 (Homo sapiens, UniProt Q13547). Nature of the series: Inhibition of HDAC1 in human DU-145 cells assessed as increase in histone H3 acetylation after 24 hrs by immunofluorescence microscopy. It is filed as cell-based.
Sequence of Histone deacetylase 1 (Q13547 whole entry): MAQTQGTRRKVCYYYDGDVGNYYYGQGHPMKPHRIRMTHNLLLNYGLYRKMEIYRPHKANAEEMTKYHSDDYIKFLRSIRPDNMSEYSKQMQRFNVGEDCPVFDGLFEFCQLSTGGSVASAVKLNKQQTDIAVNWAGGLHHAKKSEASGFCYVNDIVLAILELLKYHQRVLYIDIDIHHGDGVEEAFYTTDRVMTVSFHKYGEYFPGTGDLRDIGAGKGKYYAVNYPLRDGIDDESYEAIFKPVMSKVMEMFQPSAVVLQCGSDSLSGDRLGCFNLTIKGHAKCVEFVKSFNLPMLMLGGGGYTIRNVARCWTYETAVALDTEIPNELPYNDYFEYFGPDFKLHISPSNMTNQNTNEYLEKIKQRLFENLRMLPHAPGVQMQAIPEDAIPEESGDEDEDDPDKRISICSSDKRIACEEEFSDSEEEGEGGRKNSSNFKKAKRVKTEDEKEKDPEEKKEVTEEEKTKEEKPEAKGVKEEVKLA
Series [16] has as its system Mus musculus. Kind of series: Cognitive enhancing effect in C57BL/6 mouse assessed as enhanced object recognition memory consolidation at 20 to 40 mg/kg, ip measured after 48 hrs. It is filed as functional, organism-based. The note with it: dose 20-40 mg/kg. Summed up:
(§6)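 Male C57BL/6 mice trained to 30 s of total exploration of two identical objects (20 min maximum). Immediately afterwards they received one i.p. injection at 5 mL/kg in 100% DMSO (20, 30 or 40 mg/kg); vehicle DMSO, NaBu 600 mg/kg in saline. Object placement (moved object) tested at 24 h and object recognition (novel object) at 48 h. Time with that object compared to chance (15 s) by one-sample t-test.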

Series [17] is described as follows: Cmax in Swiss Webster mouse blood at 40 mg/kg, ip by LC-MS/MS analysis. It is filed as ADME, organism-based. On the set-up: route intraperitoneal, dose 40 mg/kg. Particulars: in vivo. Summed up: as §1
For the next series, the target named is Histone deacetylase 3 (Homo sapiens, UniProt O15379). Kind of series: Inhibition of HDAC3 in human DU-145 cells assessed as increase in histone H3 acetylation after 24 hrs by immunofluorescence microscopy. It is filed as cell-based.
Sequence of Histone deacetylase 3 (O15379 whole entry): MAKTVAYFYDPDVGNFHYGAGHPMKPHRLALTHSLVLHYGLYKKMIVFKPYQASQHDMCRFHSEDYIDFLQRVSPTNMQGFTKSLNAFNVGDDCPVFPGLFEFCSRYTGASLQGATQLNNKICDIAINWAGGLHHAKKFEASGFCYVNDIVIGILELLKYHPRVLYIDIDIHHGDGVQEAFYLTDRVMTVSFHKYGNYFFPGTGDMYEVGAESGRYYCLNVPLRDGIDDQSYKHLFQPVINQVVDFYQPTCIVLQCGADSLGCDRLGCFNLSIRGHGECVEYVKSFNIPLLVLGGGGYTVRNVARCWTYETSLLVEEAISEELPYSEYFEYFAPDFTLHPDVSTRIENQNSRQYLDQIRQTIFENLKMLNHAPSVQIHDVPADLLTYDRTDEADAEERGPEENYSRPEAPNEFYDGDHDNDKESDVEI
Series [18] can be described thus: Half life in Swiss Webster mouse brain at 40 mg/kg, ip by LC-MS/MS analysis. It is filed as ADME, organism-based. Particulars: in vivo. Summed up: as §1
In series [19] the test system is Mus musculus. Kind of series: Cognitive enhancing effect in C57BL/6 mouse assessed as enhanced spatial memory at 20 to 40 mg/kg, ip measured after 24 hrs. It is filed as functional, organism-based. Particulars: dose 20-40 mg/kg. Summed up: as §6
In series [20] the test system is DU-145. Nature of the series: Cytotoxicity against human DU-145 cells assessed as reduction in cell viability at 100 uM incubated for 48 hrs by MTT assay. It is filed as functional. Summed up:
as §5

The target in series [21] is T3, Histone deacetylase (Homo sapiens). Nature of the series: Inhibition of HDAC in human DU-145 cells assessed as increase in histone H3 acetylation at 50 to 100 uM after 24 hrs by immunofluorescence microscopy. It is filed as cell-based. The note with it: dose 50-100 µM. In short, it runs like this: as §4

Activity calls are given as the source filed them. The rule behind the calls is not given here.

In general, AUC refers to concentration integrated over time. A high value points to high exposure. As a reminder, the Tmax is the time at which the peak concentration occurs. The Cmax is the peak of the concentration-time curve. In general, IC50 refers to the point on the concentration scale where inhibition reaches its midpoint. One may read the inhibition as the relative decrease from the control value, in per cent. Take `CC(C)(C)OC(=O)CC(O)/C=C/CCSSCC/C=C/C(O)CC(=O)OC(C)(C)C` (centres undefined): in [1], the AUC is 88.1 ng·h/mL. The k el was 0.000283 s⁻¹ in series [2], 0.000367 s⁻¹ in series [6] and 0.000867 s⁻¹ in series [10]. The Tmax in [3] and in series [15] was 10 min in each case. Moreover, the Drug uptake result in [4], in series [5] and in [8] was “Active” each time. The Cmax in series [7] was determined as 82.5 ng/g; in series [13], 530 ng/g; in [17], 131.2 ng/mL. Moreover, the 50% inhibitory concentration (IC50) was 11 µM at Histone deacetylase 8; 100 µM at Histone deacetylase 2 [9]; 10 µM on Histone deacetylase 2 [14]; 8.7 µM on Histone deacetylase 1; 8 µM on Histone deacetylase 3. Also, in series [11], the inhibition entry is “Dose-Dependent Effect”. Further, in the series on DU-145 [12], the inhibition at 50 µM came to 50%. Further, the outcome with Mus musculus [16] was inactive. Further, the t1/2 in series [18] came to 13.4 min. Further, in the series on Mus musculus [19], the result was Active. For the same compound, the inhibition at 100 µM with DU-145 [20] was 80%. Also, the inhibition result in series [21] was “Active”.

The record behind these values is ChEMBL document CHEMBL5046273, “Development of a Novel, Small-Molecule Brain-Penetrant Histone Deacetylase Inhibitor That Enhances Spatial Memory Formation in Mice” (J Med Chem, 2022).
